This is a sample that favours compounds with a hit; in the whole collection about 2.2% have one here.
eIF4E 4G PPI – blocks eIF4E binding to eIF4G. 220,000 tested, 0.37% active. P63073+Q04637. inhibition, % at 21.7 µM. TR-FRET eIF4E-eIF4GI(517-606) binding, 2 h;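 active = inhibition above about 30%, limit read from the data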;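 note: 0% = full FRET control wells and 100% = background wells lacking eIF4GI fragment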
Runt-SMMHC FRET – Runt domain-CBFb-SMMHC interaction inhibition; inhibition, % at 20 µM; 220,000 tested, 0.74% active; AID 1434; Cerulean-Runt/Venus-CBFb-SMMHC FRET ratio 530/480, 1 h;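 active = mean inhibition across duplicate retests at 20 µM reaching about 50%, limit read from the data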;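 note: 0% = DMSO wells and 100% = wells with excess untagged CBFb-SMMHC; inhibitors lower the FRET ratio by blocking Runt binding to CBFb-SMMHC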
PERK inhibitor – human PERK inhibition, primary cell-based screen; Q9NZJ5; inhibition, % at 5.6 µM; CHO PERK-DD fusion, SEAP luminescence translation reporter; 220,000 tested, 0.17% active;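 active = inhibition above the mean inhibition of all tested compounds plus 3 SD, set separately per screening campaign, cut at about 2.9% in these data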;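 note: PERK kinase domain activated by AP20187 dimerizer at 100 nM; 0% = DMSO with dimerizer and 100% = rapamycin at 8.4 µM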
Target sequence (Q9NZJ5 whole entry, looked up, the tested form may be a part): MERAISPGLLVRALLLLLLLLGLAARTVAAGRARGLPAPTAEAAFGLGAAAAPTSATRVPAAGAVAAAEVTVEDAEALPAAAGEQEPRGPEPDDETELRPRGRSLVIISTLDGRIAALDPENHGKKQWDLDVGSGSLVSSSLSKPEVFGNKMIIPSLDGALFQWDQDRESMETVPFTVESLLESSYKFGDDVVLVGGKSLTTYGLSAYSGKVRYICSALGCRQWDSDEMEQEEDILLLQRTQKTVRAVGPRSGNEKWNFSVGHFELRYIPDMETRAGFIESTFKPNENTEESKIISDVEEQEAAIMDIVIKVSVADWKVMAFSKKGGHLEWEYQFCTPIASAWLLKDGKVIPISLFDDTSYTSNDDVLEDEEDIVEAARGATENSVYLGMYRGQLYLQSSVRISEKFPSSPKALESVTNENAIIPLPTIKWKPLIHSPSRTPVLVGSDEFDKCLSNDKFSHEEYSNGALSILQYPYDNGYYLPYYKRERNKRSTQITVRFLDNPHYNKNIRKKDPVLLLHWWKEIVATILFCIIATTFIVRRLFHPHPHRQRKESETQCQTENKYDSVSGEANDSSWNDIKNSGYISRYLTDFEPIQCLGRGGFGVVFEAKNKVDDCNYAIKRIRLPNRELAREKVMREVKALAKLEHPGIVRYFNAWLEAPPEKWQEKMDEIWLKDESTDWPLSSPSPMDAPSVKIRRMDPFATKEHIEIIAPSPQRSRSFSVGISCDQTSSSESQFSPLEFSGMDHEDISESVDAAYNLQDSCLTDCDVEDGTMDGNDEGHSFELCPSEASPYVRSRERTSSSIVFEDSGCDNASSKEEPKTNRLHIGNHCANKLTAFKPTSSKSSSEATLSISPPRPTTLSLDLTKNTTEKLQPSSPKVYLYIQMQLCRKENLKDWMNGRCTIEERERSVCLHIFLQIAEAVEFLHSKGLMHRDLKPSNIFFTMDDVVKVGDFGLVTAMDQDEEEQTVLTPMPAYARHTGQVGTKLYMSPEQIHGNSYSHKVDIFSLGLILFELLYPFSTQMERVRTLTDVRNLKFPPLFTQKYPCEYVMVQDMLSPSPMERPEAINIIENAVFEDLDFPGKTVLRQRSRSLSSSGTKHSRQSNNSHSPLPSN
Runt-CBFb FRET – Runt domain-CBFb interaction inhibition. Q01196+Q13951. Cerulean-Runt/Venus-CBFb FRET ratio 530/480, 1 h. inhibition, % at 20 µM. 220,000 tested, 0.46% active. AID 1496;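 active = inhibition over about 50% at 20 µM in the single-dose screen, limit read from the data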;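 note: 0% = DMSO wells and 100% = excess unlabeled CBFb competitor control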
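Assay system: Cerulean-tagged RUNX1 Runt domain (FRET donor) fusion protein / Amount: 100 nM each of Venus-CBFb and Cerulean-Runt domain / Medium: Tris buffer pH 7.5 with salts and BSA / Also added: Venus-CBFb 100 nM / Schedule: 1 h complex formation plus 1 h compound treatment, room temperature / Signal: FRET fluorescence / Read-out: loss of energy transfer signal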
RanGTP-Imp inh – inhibitors of RanGTP-importin-beta interaction, primary screen, biochemical, FRET, CFP-Ran, YFP-importin-beta, homogeneous. inhibition, % (concentration not given with the values). cell-free CFP-Ran/YFP-importin-beta FRET ratio. 300,000 tested, 1.1% active. AID 2216;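 active = more than half of the replicate wells show a fall in the fluorescence ratio signal beyond about 16%, limit read from the data, passing the limit was not always enough; inconclusive = exactly half of the replicate wells pass the set limit; inactive = fewer than half of replicates pass the limit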;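 note: 0% = DMSO wells and 100% = Ran loaded with GDP instead of GTP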
Hck-Nef inh – inhibitors of human Hck kinase activated by Nef; inhibition, % at 20 µM; AID 463187; P08631; Recombinant Hck-YEEI plus Nef, Z-Lyte FRET kinase assay; 220,000 tested, 0.68% active;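 active = Hck-Nef kinase inhibition above about 50%, limit read from the data; inactive = inhibition below that limit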;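 note: 0% = DMSO with Hck plus Nef and 100% = Hck alone without Nef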
The depositor's hits bear a star; u = inconclusive; x = not tested or not shown.

SMILES	eIF4E 4G PPI	Runt-SMMHC FRET	PERK inhibitor	Runt-CBFb FRET	RanGTP-Imp inh	Hck-Nef inh
Cc1ccnc(N/C=C(\C#N)c2nc(-c3cccc(Br)c3)cs2)c1	-4.0	-56.2	1.0	-53.1	56.2*	3.5
CCCc1cc(=O)n2[nH]c(C)nc2n1	4.6	-3.5	0.7	1.0	22.9*	3.7
Cc1cccn2c(=O)c3cc(C(=O)NCCc4ccccc4)c(=N)n(CCCn4ccnc4)c3nc12	-1.4	81.6*	0.5	8.7	177.8*	60.8*
Cc1oc(C(C)(C)C)cc1C(N)=O	0.5	-3.3	3.0*	0.6	0.2	-2.2
COC(=O)Cn1c2c(c3cc(C)ccc31)CCCC2NC(C)c1ccccc1 (stereo not drawn)	5.9	-7.3	1.1	-0.5	-1.8	8.5
CCSc1ccc(-c2nn(-c3ccccc3)cc2/C=C(/C#N)C(=O)NC)cc1	2.3	59.6*	0.9	8.5	x	11.5
CC(C)C(=O)N1CCN(c2ccccc2NC(=O)c2ccc([N+](=O)[O-])o2)CC1	x	x	x	x	-0.3	x
N#Cc1c(-c2ccccc2)nc(SCC(=O)N2c3ccccc3Sc3ccccc32)[nH]c1=O	6.2	-9.9	0.1	-5.6	-0.9	82.0*
COc1ccccc1NS(=O)(=O)c1cc(NC(=O)CCNC(C)=O)ccc1N1CCCCC1	x	x	x	x	-1.7	x
Clc1cncc(Cl)c1NNc1c2ccccc2nc2ccccc12	-7.0	82.6*	0.6	128.4*	22.9*	8.9
N#Cc1c2ccc(O)cc2n2ccccc12	4.4	86.3*	-0.2	20.3	19.2*	-78.7
N=c1c(C(=O)NCC2CCCO2)cc2c(=O)n3ccccc3nc2n1Cc1ccccc1 (stereo not drawn)	x	x	x	x	179.9*	x
O=[N+]([O-])c1ccc(C[n+]2cccc(O)c2)cc1	x	x	x	x	-2.2	x
c1ccc(Oc2cc(-c3ccccc3)ncn2)cc1	1.4	-1.0	0.2	-0.7	5.2	0.7
CCOC(=O)/C(C#N)=C\c1ccc(N2CCN(C/C=C/c3ccccc3)CC2)cc1	4.5	-64.7	-0.6	-118.2	90.7*	4.0
Clc1nssc1=Nc1ccccc1	50.6*	28.0	1.5	38.7	x	-0.2
Cc1ccc(Br)cc1S(=O)(=O)Nc1cccnc1	x	x	x	x	-1.3	x
CCOC(=O)c1c(N)sc(C(=O)N(C)C)c1CN1CCOCC1	-2.8	-5.7	2.5	1.2	3.6	6.6
CCN1CC(=O)Nc2cc(S(=O)(=O)N3CCOCC3)ccc21	2.9	-0.3	3.7*	-0.9	1.3	21.5
Cc1ccc(S(=O)(=O)N2CCN(C(=O)CCCOc3ccc(Cl)cc3C)CC2)cc1	x	x	x	x	2.4	x
CCCNC(=S)Nc1ccc2nc(-c3ccccn3)c(-c3ccccn3)nc2c1	0.5	-22.6	0.1	x	27.5*	1.0
Cn1ccc(=S)c2ccccc21	-0.4	0.0	0.9	0.7	4.8	13.0
CN1CCc2cc3c(c4c2[C@H]1[C@H](O)c1ccccc1-4)OCO3	-1.5	78.9	-0.6	-149.6	-2.4	-1.8
Cc1ccc(S(=O)(=O)Nc2ccc3c(c2)ncn3C(C)(C)C)cc1	9.2	1.4	-0.9	-1.8	2.7	3.7
Oc1ccc2ccccc2c1/C=N/Nc1ccccc1	-3.6	10.2	0.7	8.2	-4.3	3.5
SMILES	eIF4E 4G PPI	Runt-SMMHC FRET	PERK inhibitor	Runt-CBFb FRET	RanGTP-Imp inh	Hck-Nef inh
CN1CCc2c(sc(NC(=O)c3ccco3)c2C(N)=O)C1	x	x	x	x	83.0*	x
COc1cc(/C=N/N2CCN(C3c4ccccc4-c4ccccc43)CC2)cc(OC)c1OC	1.0	1.9	0.2	-1.7	4.3	3.7
O=c1oc2ccc3ccccc3c2cc1-c1nnc(-c2ccccc2)o1	-44.4	38.6	0.9	76.1*	121.7*	1.9
CCOCCCNC(=S)N1CCCN(c2nc3cc(C)c(C)cc3cc2C#N)CC1	-3.5	51.5*	0.6	20.4	58.5*	21.8
COc1cccc(C(=O)Nc2sc3c(c2C(=O)O)CCCC3)c1	x	x	x	x	5.1	x
COc1ccc2nc(Cl)cc(Cl)c2c1	-0.5	-3.1	1.3	-0.4	0.2	19.2
